Published values from different studies.
Lines come from different studies, so protocols differ.

CC(=Nc1ccc(N=Cc2cnccn2)cc1)N(C)C
half-life (male Sprague-Dawley rat, plasma; oral, 200 mg/kg): 7.79 h

N#C[C@@]12C[C@@H]1[C@@H](n1cnc3c(N[C@@H](C4CCC4)C4CC4)nc(I)nc31)[C@H](O)[C@@H]2O
half-life (male Wistar rat, plasma; oral, 3 mg/kg): 4.3 h

O=C(C=Cc1ccccc1)Nc1cc(-c2ccnc(N3CCC(O)CC3)c2)ccn1
half-life (female Sprague-Dawley rat, plasma; oral, 50 mg/kg): 0.48 h

O=C1CC[C@H](N2Cc3cc(N4CCN(CC5CCN(c6ccc([C@@H]7c8ccc(O)cc8CC[C@@H]7c7ccccc7)cc6)CC5)CC4)ccc3C2=O)C(=O)N1
half-life (female Sprague-Dawley rat, plasma; oral, 20 mg/kg, fed): 6.38 h

COc1ccc2cc3n(c(=O)c2c1OC)CCc1cc2c(cc1-3)OCO2
half-life (male Sprague-Dawley rat, blood; oral, 50 mg/kg): 1.57 h

Nc1ccc(/C=C/C(=O)NCc2cc3cc(-c4ccc(C(=O)N5CCC(F)(F)CC5)cc4)cc(-c4ccc(F)cc4)c3o2)cn1
half-life (rat, plasma; oral, 3 mg/kg): 4.59 h

C/C(=N\c1ccc(O)cc1)c1cc2ccccc2n1C
half-life (male Sprague-Dawley rat, plasma; intravenous, 5 mg/kg, single dose): ~4.5 h

CC1(CN)CCN(c2cnc3c(Sc4ccncc4Cl)n[nH]c3n2)CC1
half-life (male Sprague-Dawley rat, plasma; intravenous, 2 mg/kg): 0.935 h

O=c1cc(-c2ccc(O)c(O)c2)oc2cc(O)cc(O)c12
half-life (male Sprague-Dawley rat, plasma; oral, 30 mg/kg): 2.2 h
